Reference: ChEMBL document CHEMBL3808299 (J Med Chem, 2016)
The source made the active and inactive calls. The calls are words filed in the database; no cut-off is given here.

Legend:
HUVEC [1] = assay: Antiproliferative activity against HUVEC assessed as inhibition of VEGF induced cell proliferation after 72 hrs by MTS assay; type: functional; conditions: Homo sapiens
Summary of the method: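 HUVECs were seeded at 3,000 cells/well, attached overnight, then treated with varying drug concentrations. Metabolic activity was read with MTS/PMS after 72 h. GI50 is the mean ± SEM of at least two separate experiments run in triplicate.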

[2] = Inhibition of hedgehog pathway in mouse ASZ cells assessed as downregulation of Gli1 mRNA expression after 48 hrs by qPCR method; type: cell-based
Summary of the method: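 ASZ murine BCC cells, whose Hh signaling is constitutively active through a heterozygous PTCH1 mutation, got no added agonist. They were treated with a concentration series for 48 h and Gli1 mRNA was quantified by qPCR. IC50 is the mean ± SEM of at least two separate experiments in triplicate.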

[3] = Inhibition of hedgehog pathway in mouse C3H10T1/2 cells assessed as downregulation of Gli1 mRNA expression after 24 hrs by qPCR method; type: cell-based; conditions: C3H 10T1/2, 24 h
Summary of the method: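 Hh-ligand-stimulated C3H10T1/2 cells (recombinant mouse Sonic Hedgehog C25II) were exposed to a concentration series of compound for 24 h. Gli1 mRNA was read by qPCR. IC50 is the mean ± SEM of at least two separate experiments in triplicate.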

[4] = Inhibition of hedgehog pathway in mouse C3H10T1/2 cells assessed as Gli1 mRNA expression at 1 uM after 24 hrs by qPCR method; type: cell-based; design: scale not given: the % may be the effect or the level left; conditions: C3H 10T1/2
Summary of the method: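 C3H10T1/2 mouse embryonic fibroblasts were stimulated with recombinant mouse Sonic Hedgehog (C25II) and co-treated with compound at 1 μM for 24 h. Endogenous Gli1 mRNA was measured by qPCR and expressed as % of the Hh-ligand-only control (100%).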

HUVEC [5] = assay: Antiangiogenic activity against HUVEC assessed as inhibition of total tube length at 1 uM after 16 hrs by inverted microscopy; type: functional, cell-based; conditions: Homo sapiens
Summary of the method: (§1)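 HUVECs in M199 with 1% FBS and penicillin/streptomycin, 50,000 cells per well, on Matrigel diluted 1:1 with DMEM and set at 37°C. Cells attached for 20-30 min, then got DMSO, suramin (10 uM) or drug at 10, 1 or 0.1 μM for 16 h. Eight phase-contrast fields per well were imaged. Total tube length and junctions were scored relative to DMSO (100%). Each assay was repeated at least three times.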

Cytochrome P450 3A4 = Cytochrome P450 3A4 (Homo sapiens, UniProt P08684); assay: Inhibition of CYP3A4 in human liver microsomes using testosterone as substrate after 10 mins by LC/MS/MS analysis; type: ADME
Sequence of Cytochrome P450 3A4 (P08684 whole entry): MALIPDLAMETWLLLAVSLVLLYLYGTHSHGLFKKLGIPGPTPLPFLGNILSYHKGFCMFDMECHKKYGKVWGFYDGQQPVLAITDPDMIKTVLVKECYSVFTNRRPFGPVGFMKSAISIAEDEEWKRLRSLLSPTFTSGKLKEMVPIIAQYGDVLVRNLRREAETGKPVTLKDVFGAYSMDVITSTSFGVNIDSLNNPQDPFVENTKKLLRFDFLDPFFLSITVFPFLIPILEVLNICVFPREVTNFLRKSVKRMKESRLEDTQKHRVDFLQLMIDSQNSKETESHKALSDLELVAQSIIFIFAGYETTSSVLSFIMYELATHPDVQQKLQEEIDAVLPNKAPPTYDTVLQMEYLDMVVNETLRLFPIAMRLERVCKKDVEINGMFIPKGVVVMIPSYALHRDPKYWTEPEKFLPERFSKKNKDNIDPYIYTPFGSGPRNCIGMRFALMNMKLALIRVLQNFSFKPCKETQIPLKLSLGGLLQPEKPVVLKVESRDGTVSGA

HUVEC [6] = assay: Antiangiogenic activity against HUVEC assessed as inhibition of total tube junctions at 1 uM after 16 hrs by inverted microscopy; type: functional, cell-based; conditions: Homo sapiens; summary of the method: as §1
HUVEC [7] = assay: Antiangiogenic activity against HUVEC assessed as inhibition of total tube junctions at 10 uM after 16 hrs by inverted microscopy; type: functional; conditions: Homo sapiens; summary of the method: as §1
HUVEC [8] = assay: Antiangiogenic activity against HUVEC assessed as inhibition of total tube length at 10 uM after 16 hrs by inverted microscopy; type: functional; conditions: Homo sapiens; summary of the method: as §1
[9] = Antiproliferative activity against mouse MERP MB cells assessed as cell growth inhibition using methyl-[3H]thymidine after 48 hrs by liquid scintillation spectrophotometry; type: functional; conditions: Medulloblastoma cell
Summary of the method: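 Primary MB cells isolated from Math1-Cre-ER;Ptc fl/fl (MERP) mouse tumours were cultured in vitro and exposed to compound for 48 h to measure proliferation. GI50 is the mean ± SEM of at least two separate experiments in triplicate.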

[10] = Inhibition of hedgehog pathway in mouse MERP MB cells assessed as downregulation of Gli1 mRNA expression after 48 hrs by qPCR method; type: cell-based
Summary of the method: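 Primary medulloblastoma cells from Math1-Cre-ER;Ptc fl/fl mice were incubated with compound for 48 h. Gli1 mRNA was measured by qPCR. IC50 is the mean ± SEM of two separate experiments.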

SMILES	GI50 (HUVEC [1]) [nM]	IC50 [2] [nM]	IC50 [3] [nM]	Activity [4] [%]	further results
O=[N+]([O-])c1ccc(N2CCN(c3ccc(OCC4COC(Cn5cncn5)(c5ccc(Cl)cc5Cl)O4)cc3)CC2)cc1 (stereo not given)	8400	90	130	1.5	–
CCC(C)n1ncn(-c2ccc(N3CCN(c4ccc(OCC5COC(C)(Cn6cncn6)O5)cc4)CC3)cc2)c1=O (stereo not given)	18400	–	–	61.4	–
CCC(C)n1ncn(-c2ccc(N3CCN(c4ccc(OCC5COC(C)(c6ccc(Cl)cc6Cl)O5)cc4)CC3)cc2)c1=O (stereo not given)	23800	170	140	17.8	inhibition (HUVEC [5]): Active; IC50 (Cytochrome P450 3A4): > 10000 nM; inhibition (HUVEC [6]): Active
Cc1ccc(C(=O)Nc2ccc(S(=O)(=O)O)c3cc(S(=O)(=O)O)cc(S(=O)(=O)O)c23)cc1NC(=O)c1cccc(NC(=O)Nc2cccc(C(=O)Nc3cc(C(=O)Nc4ccc(S(=O)(=O)O)c5cc(S(=O)(=O)O)cc(S(=O)(=O)O)c45)ccc3C)c2)c1 [SURAMIN]	–	–	–	–	inhibition at 10 µM (HUVEC [7]): 57.6%; inhibition at 10 µM (HUVEC [8]): 51.9%
CCCn1ncn(-c2ccc(N3CCN(c4ccc(OC[C@@H]5CO[C@](C)(c6ccc(Cl)cc6Cl)O5)cc4)CC3)cc2)c1=O	49900	1400	> 10000	–	–
CC[C@H](C)n1ncn(-c2ccc(N3CCN(c4ccc(OCC5COC(Cn6cncn6)(c6ccc(Cl)cc6Cl)O5)cc4)CC3)cc2)c1=O (stereo not given in full)	2500	140	160	6.9	–
CC[C@H](C)n1ncn(-c2ccc(N3CCN(c4ccc(OC[C@@H]5CO[C@@](C)(c6ccc(Cl)cc6Cl)O5)cc4)CC3)cc2)c1=O	18300	380	470	–	–
CC[C@@H](C)n1ncn(-c2ccc(N3CCN(c4ccc(OC[C@@H]5CO[C@@](C)(c6ccc(Cl)cc6Cl)O5)cc4)CC3)cc2)c1=O	53200	22	190	–	GI50 [9]: 600 nM; IC50 [10]: 190 nM
O=c1[nH]ncn1-c1ccc(N2CCN(c3ccc(OCC4COC(Cn5cncn5)(c5ccc(Cl)cc5Cl)O4)cc3)CC2)cc1 (stereo not given)	5800	120	43	1.1	–
CC[C@@H](C)n1ncn(-c2ccc(N3CCN(c4ccc(OC[C@H]5CO[C@](C)(c6ccc(Cl)cc6Cl)O5)cc4)CC3)cc2)c1=O	12100	130	540	–	inhibition (HUVEC [7]): inactive; inhibition (HUVEC [8]): inactive
CCC(C)n1ncn(-c2ccc(N3CCN(c4ccc(OC[C@H]5CO[C@@](C)(c6ccc(Cl)cc6Cl)O5)cc4)CC3)cc2)c1=O (relative stereo)	3690	71	850	–	GI50 [9]: 2900 nM
CCCn1ncn(-c2ccc(N3CCN(c4ccc(OC[C@H]5CO[C@](C)(c6ccc(Cl)cc6Cl)O5)cc4)CC3)cc2)c1=O	84100	200	> 10000	–	GI50 [9]: 22400 nM
CC[C@H](C)n1ncn(-c2ccc(N3CCN(c4ccc(OC[C@@H]5CO[C@](C)(c6ccc(Cl)cc6Cl)O5)cc4)CC3)cc2)c1=O	2500	150	1850	–	GI50 [9]: 390 nM; IC50 [10]: 260 nM
CCC(C)n1ncn(-c2ccc(N3CCN(c4ccc(OC[C@@H]5CO[C@@](C)(c6ccc(Cl)cc6Cl)O5)cc4)CC3)cc2)c1=O (stereo not given in full)	3320	77	91	–	GI50 [9]: 2000 nM
CCC(C)n1ncn(-c2ccc(N3CCN(c4ccc(OCC5COC(Cn6cncn6)(c6ccccc6)O5)cc4)CC3)cc2)c1=O (stereo not given)	8300	450	420	13.1	–
Nc1ccc(N2CCN(c3ccc(OCC4COC(Cn5cncn5)(c5ccc(Cl)cc5Cl)O4)cc3)CC2)cc1 (stereo not given)	42700	120	160	6.1	GI50 [9]: 900 nM
CCC(C)n1ncn(-c2ccc(N3CCN(c4ccc(OCC5COC(C)(C)O5)cc4)CC3)cc2)c1=O (stereo not given)	> 100000	–	–	71.4	–
CC[C@H](C)n1ncn(-c2ccc(N3CCN(c4ccc(OC[C@H]5CO[C@](C)(c6ccc(Cl)cc6Cl)O5)cc4)CC3)cc2)c1=O	7700	2500	1100	–	–
CC[C@@H]([C@H](C)O)n1ncn(-c2ccc(N3CCN(c4ccc(OC[C@@H]5CO[C@@](Cn6cncn6)(c6ccc(F)cc6F)C5)cc4)CC3)cc2)c1=O [POSACONAZOLE]	1600	540	140	–	–
CC[C@@H](C)n1ncn(-c2ccc(N3CCN(c4ccc(OCC5COC(Cn6cncn6)(c6ccc(Cl)cc6Cl)O5)cc4)CC3)cc2)c1=O (stereo not given in full)	1700	160	140	3	–
CCCn1ncn(-c2ccc(N3CCN(c4ccc(OC[C@H]5CO[C@@](C)(c6ccc(Cl)cc6Cl)O5)cc4)CC3)cc2)c1=O	24900	540	> 10000	–	–
CCC(C)n1ncn(-c2ccc(N3CCN(c4ccc(O)cc4)CC3)cc2)c1=O (stereo not given)	> 100000	–	–	45.7	–
CCCn1ncn(-c2ccc(N3CCN(c4ccc(OCC5COC(Cn6cncn6)(c6ccc(Cl)cc6Cl)O5)cc4)CC3)cc2)c1=O (stereo not given)	4700	–	–	58.5	–
CC[C@@H](C)n1ncn(-c2ccc(N3CCN(c4ccc(OC[C@@H]5CO[C@](C)(c6ccc(Cl)cc6Cl)O5)cc4)CC3)cc2)c1=O	12800	24	2400	–	GI50 [9]: 1000 nM; inhibition (HUVEC [7]): inactive; inhibition (HUVEC [8]): inactive; IC50 [10]: 290 nM
CC[C@H](C)n1ncn(-c2ccc(N3CCN(c4ccc(OC[C@H]5CO[C@@](C)(c6ccc(Cl)cc6Cl)O5)cc4)CC3)cc2)c1=O	78300	550	> 10000	–	–
CC[C@@H](C)n1ncn(-c2ccc(N3CCN(c4ccc(OC[C@H]5CO[C@@](C)(c6ccc(Cl)cc6Cl)O5)cc4)CC3)cc2)c1=O	65000	2800	6600	–	–
CCCn1ncn(-c2ccc(N3CCN(c4ccc(OC[C@@H]5CO[C@@](C)(c6ccc(Cl)cc6Cl)O5)cc4)CC3)cc2)c1=O	26500	1300	4100	–	–
